Measurements: ChEMBL document CHEMBL1141667, “Synthesis and antimicrobial activities of 7-O-modified genistein derivatives” (2008)
≈ marks a conversion by molar mass, not a printed value.

What was measured:
Format in all cases: functional
[1] = tested on: Staphylococcus aureus; experiment: Antibacterial activity against Staphylococcus aureus after 24 hrs by MTT assay
Summary of the method: (§1)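 Broth microdilution MIC in MH medium. Compounds from a 50 mg/mL DMSO stock were serially diluted in medium. Inoculum was about 10⁵ cfu/mL, each concentration in triplicate, incubated at 37 °C for 24 h. MIC was read visually, then confirmed by adding PBS with 2 mg/mL MTT and incubating 4–5 h at room temperature. A compound-free medium control checked for any MTT effect on growth.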

[2] = tested on: Bacillus subtilis; experiment: Antibacterial activity against Bacillus subtilis after 24 hrs by MTT assay; summary of the method: as §1
[3] = tested on: Pseudomonas fluorescens; experiment: Antibacterial activity against Pseudomonas fluorescens after 24 hrs by MTT assay; summary of the method: as §1
[4] = tested on: Candida albicans; experiment: Antifungal activity against Candida albicans after 48 hrs by MTT assay
Summary of the method: (§2)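 Antifungal MIC by microdilution in RPMI-1640 medium. Compounds came from a 50 mg/mL DMSO stock and were serially diluted. Inoculum was about 10⁵ cfu/mL, with triplicate wells per concentration, incubated at 37 °C for 48 h. MIC was judged visually, followed by PBS containing 2 mg/mL MTT for 4–5 h at room temperature for the colorimetric read. A compound-free control tested MTT interference.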

[5] = tested on: Trichophyton rubrum; experiment: Antifungal activity against Trichophyton rubrum after 48 hrs by MTT assay; summary of the method: as §2
[6] = tested on: Escherichia coli; experiment: Antibacterial activity against Escherichia coli after 24 hrs by MTT assay; summary of the method: as §1
[7] = tested on: Aspergillus niger; experiment: Antifungal activity against Aspergillus niger after 48 hrs by MTT assay; summary of the method: as §2

Row | SMILES | MIC [1] [µg/mL] | MIC [2] [µg/mL] | MIC [3] [µg/mL] | MIC [4] [µg/mL] | MIC [5] [µg/mL] | MIC [6] [µg/mL] | MIC [7] [µg/mL]
1 | CCCN(CCC)CCCCOc1cc(O)c2c(=O)c(-c3ccc(O)cc3)coc2c1 | 10.5 (≈ 24.7 µM) | 19.5 (≈ 45.8 µM) | 19.5 (≈ 45.8 µM) | > 50 | > 50 | > 50 | > 50
2 | O=c1c(-c2ccc(O)cc2)coc2cc(OCCCCBr)cc(O)c12 | > 50 | > 50 | > 50 | > 50 | > 50 | > 50 | > 50
3 | O=c1c(-c2ccc(O)cc2)coc2cc(OCCN3CCCCC3)cc(O)c12 | > 50 | > 50 | > 50 | > 50 | > 50 | > 50 | > 50
4 | O=c1c(-c2ccc(O)cc2)coc2cc(OCCCN3CCCCC3)cc(O)c12 | > 50 | > 50 | > 50 | > 50 | > 50 | > 50 | > 50
5 | CN1CCN(CCCOc2cc(O)c3c(=O)c(-c4ccc(O)cc4)coc3c2)CC1 | > 50 | 43 (≈ 105 µM) | > 50 | > 50 | > 50 | > 50 | > 50
6 | O=c1c(-c2ccc(O)cc2)coc2cc(OCCCN3CCOCC3)cc(O)c12 | > 50 | > 50 | > 50 | > 50 | > 50 | > 50 | > 50
7 | CCCN(CCC)CCCOc1cc(O)c2c(=O)c(-c3ccc(O)cc3)coc2c1 | 15.3 (≈ 37.2 µM) | 32 (≈ 77.8 µM) | 45 (≈ 109 µM) | > 50 | > 50 | > 50 | > 50
8 | CN1CCN(CCCCOc2cc(O)c3c(=O)c(-c4ccc(O)cc4)coc3c2)CC1 | 27.2 (≈ 64.1 µM) | 30.3 (≈ 71.4 µM) | 37.4 (≈ 88.1 µM) | > 50 | > 50 | > 50 | > 50
9 | O=c1c(-c2ccc(O)cc2)coc2cc(OCCCCNCc3ccco3)cc(O)c12 | 35.3 (≈ 83.8 µM) | > 50 | 12 (≈ 28.5 µM) | > 50 | > 50 | > 50 | > 50
10 | O=c1c(-c2ccc(O)cc2)coc2cc(OCCCCn3ccnc3)cc(O)c12 | > 50 | > 50 | > 50 | > 50 | > 50 | > 50 | > 50
11 | O=c1c(-c2ccc(O)cc2)coc2cc(OCCBr)cc(O)c12 | > 50 | > 50 | > 50 | > 50 | > 50 | > 50 | > 50
12 | CCCN(CCC)CCOc1cc(O)c2c(=O)c(-c3ccc(O)cc3)coc2c1 | 41.2 (≈ 104 µM) | > 50 | 47.5 (≈ 120 µM) | > 50 | > 50 | > 50 | > 50
13 | O=c1c(-c2ccc(O)cc2)coc2cc(OCCn3ccnc3)cc(O)c12 | > 50 | > 50 | > 50 | > 50 | > 50 | > 50 | > 50
14 | O=c1c(-c2ccc(O)cc2)coc2cc(OCCn3cnc4ccccc43)cc(O)c12 | > 50 | > 50 | > 50 | > 50 | > 50 | > 50 | > 50
15 | O=c1c(-c2ccc(O)cc2)coc2cc(OCCCn3cnc4ccccc43)cc(O)c12 | > 50 | > 50 | > 50 | > 50 | > 50 | > 50 | > 50
16 | O=c1c(-c2ccc(O)cc2)coc2cc(OCCCCN3CCCCC3)cc(O)c12 | > 50 | > 50 | > 50 | > 50 | > 50 | > 50 | > 50
17 | O=c1c(-c2ccc(O)cc2)coc2cc(OCCCNCc3ccco3)cc(O)c12 | 3.4 (≈ 8.35 µM) | 12.5 (≈ 30.7 µM) | 10.5 (≈ 25.8 µM) | > 50 | > 50 | > 50 | 45.5 (≈ 112 µM)
18 | O=c1c(-c2ccc(O)cc2)coc2cc(OCCNCc3ccco3)cc(O)c12 | > 50 | > 50 | > 50 | > 50 | > 50 | > 50 | > 50
19 | O=c1c(-c2ccc(O)cc2)coc2cc(OCCN3CCCC3)cc(O)c12 | 49.6 (≈ 135 µM) | > 50 | 28.5 (≈ 77.6 µM) | > 50 | > 50 | > 50 | 39.8 (≈ 108 µM)
20 | O=c1c(-c2ccc(O)cc2)coc2cc(OCCN3CCNCC3)cc(O)c12 | 17.5 (≈ 45.8 µM) | 47.5 (≈ 124 µM) | 23.5 (≈ 61.5 µM) | > 50 | > 50 | > 50 | > 50
21 | O=c1c(-c2ccc(O)cc2)coc2cc(OCCCCN3CCOCC3)cc(O)c12 | 37.5 (≈ 91.1 µM) | 35.5 (≈ 86.3 µM) | > 50 | > 50 | > 50 | > 50 | > 50
22 | O=c1c(-c2ccc(O)cc2)coc2cc(O)cc(O)c12 [GENISTEIN] | > 50 | > 50 | > 50 | > 50 | > 50 | > 50 | > 50
23 | NC[C@H]1O[C@H](O[C@H]2[C@H](O)[C@@H](O[C@H]3O[C@H](CO)[C@@H](O)[C@H](N)[C@H]3O)[C@H](N)C[C@@H]2N)[C@H](O)[C@@H](O)[C@@H]1O [KANAMYCIN] | 1 (≈ 2.06 µM) | 1 (≈ 2.06 µM) | 3.9 (≈ 8.05 µM) |  |  | 3.9 (≈ 8.05 µM) | 
24 | CC(=O)N1CCN(c2ccc(OCC3COC(Cn4ccnc4)(c4ccc(Cl)cc4Cl)O3)cc2)CC1 (stereo not given) [KETOCONAZOLE] |  |  |  | 3.9 (≈ 7.34 µM) | 3.9 (≈ 7.34 µM) |  | 7.8 (≈ 14.7 µM)

Other lines, results leading:

Row | MIC [1] [µg/mL] | MIC [2] [µg/mL] | MIC [3] [µg/mL] | MIC [4] [µg/mL] | MIC [5] [µg/mL] | MIC [6] [µg/mL] | MIC [7] [µg/mL] | SMILES
25 | > 50 | > 50 | > 50 | > 50 | > 50 | > 50 | > 50 | O=c1c(-c2ccc(O)cc2)coc2cc(OCCCn3ccnc3)cc(O)c12
26 | > 50 | > 50 | > 50 | > 50 | > 50 | > 50 | > 50 | O=c1c(-c2ccc(O)cc2)coc2cc(OCCCBr)cc(O)c12
27 | > 50 | > 50 | > 50 | > 50 | > 50 | > 50 | > 50 | O=c1c(-c2ccc(O)cc2)coc2cc(OCCN3CCOCC3)cc(O)c12
28 | 21.3 (≈ 48.1 µM) | > 50 | > 50 | > 50 | > 50 | > 50 | > 50 | O=c1c(-c2ccc(O)cc2)coc2cc(OCCCCn3cnc4ccccc43)cc(O)c12
29 | 40 (≈ 101 µM) | > 50 | > 50 | > 50 | > 50 | > 50 | > 50 | O=c1c(-c2ccc(O)cc2)coc2cc(OCCCN3CCNCC3)cc(O)c12
30 | 35.5 (≈ 89.5 µM) | > 50 | > 50 | > 50 | > 50 | > 50 | > 50 | CN1CCN(CCOc2cc(O)c3c(=O)c(-c4ccc(O)cc4)coc3c2)CC1
31 | 17.1 (≈ 38.9 µM) | > 50 | 18.5 (≈ 42.1 µM) | > 50 | > 50 | > 50 | > 50 | CCCCN(CCCC)CCCOc1cc(O)c2c(=O)c(-c3ccc(O)cc3)coc2c1
32 | 20.1 (≈ 49 µM) | 15.5 (≈ 37.8 µM) | 37.5 (≈ 91.4 µM) | > 50 | > 50 | > 50 | > 50 | O=c1c(-c2ccc(O)cc2)coc2cc(OCCCCN3CCNCC3)cc(O)c12
33 | 23.7 (≈ 59.9 µM) | 38.5 (≈ 97.4 µM) | 23.1 (≈ 58.4 µM) | > 50 | 48.5 (≈ 123 µM) | > 50 | > 50 | O=c1c(-c2ccc(O)cc2)coc2cc(OCCCCN3CCCC3)cc(O)c12
34 | 32.8 (≈ 77.1 µM) | 30 (≈ 70.5 µM) | 37 (≈ 87 µM) | > 50 | > 50 | > 50 | 41.6 (≈ 97.8 µM) | CCCCN(CCCC)CCOc1cc(O)c2c(=O)c(-c3ccc(O)cc3)coc2c1
35 | 18.5 (≈ 48.5 µM) | 48.5 (≈ 127 µM) | 20.5 (≈ 53.7 µM) | 20.5 (≈ 53.7 µM) | 21.5 (≈ 56.4 µM) | > 50 | 23.5 (≈ 61.6 µM) | O=c1c(-c2ccc(O)cc2)coc2cc(OCCCN3CCCC3)cc(O)c12
36 | 1.7 (≈ 3.75 µM) | 3.7 (≈ 8.16 µM) | 13.2 (≈ 29.1 µM) | > 50 | > 50 | > 50 | > 50 | CCCCN(CCCC)CCCCOc1cc(O)c2c(=O)c(-c3ccc(O)cc3)coc2c1
